According to ChEMBL document CHEMBL1132213, “Tyrosine kinase inhibitors. 15. 4-(Phenylamino)quinazoline and 4-(phenylamino)pyrido[d]pyrimidine acrylamides as irreversible inhibitors of the ATP binding site of the epidermal growth factor receptor” (J Med Chem, 1999):
“And” between values parts separate entries of the source, which are not always exact repeats. Equal entries are not always repeated. Blank lines part the entries; values can stand above or below the compound they belong to.

Columns and labels:
NCI-H125 [1] = experiment: (§1) In vivo activity against H125 xenograft in nude mice, weight change at 200 mg/kg peroral dose; assay type: functional; conditions: route oral
Summary of the method: (§2)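 Nude (NCr nu/nu) mice of 18–22 g were randomized and implanted sc in the right axilla with serially passaged A431 or H125 tumor fragments on day 0. Dosing by average cage weight (6 mice/group) ip or po began at 100–150 mg tumor mass. The ip vehicle was 6% dimethylacetamide/94% 50 mM sodium lactate pH 4.0 suspension; later suspensions used 0.5% methylcellulose. T/C = median treated/control tumor mass ×100% on the last therapy day. T−C = days for tumors to reach 750 mg.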

A-431 [2] = experiment: (§3) In vivo activity against A431 xenograft in nude mice, weight change at 200 mg/kg peroral dose; assay type: functional; conditions: route oral; summary of the method: as §2
[3] = target: T1, Epidermal growth factor receptor (Homo sapiens, UniProt P00533)
T1 sequence (P00533 whole entry): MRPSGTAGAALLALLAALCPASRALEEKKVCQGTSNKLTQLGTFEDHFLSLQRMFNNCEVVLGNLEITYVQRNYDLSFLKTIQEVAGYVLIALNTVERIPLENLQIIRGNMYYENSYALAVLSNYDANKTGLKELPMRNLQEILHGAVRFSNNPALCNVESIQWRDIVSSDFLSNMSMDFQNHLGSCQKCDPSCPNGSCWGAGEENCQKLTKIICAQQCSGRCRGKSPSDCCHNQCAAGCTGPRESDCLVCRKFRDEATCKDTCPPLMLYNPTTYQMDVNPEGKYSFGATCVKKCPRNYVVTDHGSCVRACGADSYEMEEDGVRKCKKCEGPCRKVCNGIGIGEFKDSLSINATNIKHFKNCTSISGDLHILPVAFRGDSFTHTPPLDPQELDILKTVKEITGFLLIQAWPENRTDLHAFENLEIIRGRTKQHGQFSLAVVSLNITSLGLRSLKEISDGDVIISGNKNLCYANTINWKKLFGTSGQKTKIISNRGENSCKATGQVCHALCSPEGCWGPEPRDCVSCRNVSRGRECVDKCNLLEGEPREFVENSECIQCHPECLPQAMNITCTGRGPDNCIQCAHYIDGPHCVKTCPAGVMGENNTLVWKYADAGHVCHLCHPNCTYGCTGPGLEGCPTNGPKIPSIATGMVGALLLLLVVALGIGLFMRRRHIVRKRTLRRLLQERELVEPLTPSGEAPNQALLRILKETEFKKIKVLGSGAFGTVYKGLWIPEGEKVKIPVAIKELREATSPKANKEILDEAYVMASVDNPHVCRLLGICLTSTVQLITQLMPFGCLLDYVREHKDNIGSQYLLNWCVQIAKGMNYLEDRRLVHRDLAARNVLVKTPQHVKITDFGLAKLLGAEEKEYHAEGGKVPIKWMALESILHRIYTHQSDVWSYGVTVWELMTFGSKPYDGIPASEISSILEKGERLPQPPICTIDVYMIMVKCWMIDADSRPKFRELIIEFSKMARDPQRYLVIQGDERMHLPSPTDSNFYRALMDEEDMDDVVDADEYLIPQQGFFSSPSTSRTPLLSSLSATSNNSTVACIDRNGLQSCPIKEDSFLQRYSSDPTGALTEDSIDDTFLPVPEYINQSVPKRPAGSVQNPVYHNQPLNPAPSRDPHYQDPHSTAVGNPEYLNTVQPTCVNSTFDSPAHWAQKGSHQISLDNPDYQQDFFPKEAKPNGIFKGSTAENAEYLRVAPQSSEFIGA

Mus musculus [4] = experiment: Difference in days for treated (T) and control (C) tumors to reach 750 mg at 200 mg/kg ip dose; assay type: functional; conditions: route intraperitoneal; summary of the method: as §2
A-431 [5] = experiment: In vivo activity against A431 xenograft in nude mice, ratio of treated/control median tumor mass at 200 mg/kg peroral dose; assay type: functional; conditions: route oral; summary of the method: as §2
[6] = target: T1, Epidermal growth factor receptor; remark: listed apart in the source
[7] = target: T2, Receptor tyrosine-protein kinase erbB-2 (Homo sapiens, UniProt P04626); experiment: Inhibition of heregulin-stimulated autophosphorylation of ERBB2 receptor kinase in MDA-MB-453 cells.; assay type: cell-based
T2 sequence (P04626 whole entry): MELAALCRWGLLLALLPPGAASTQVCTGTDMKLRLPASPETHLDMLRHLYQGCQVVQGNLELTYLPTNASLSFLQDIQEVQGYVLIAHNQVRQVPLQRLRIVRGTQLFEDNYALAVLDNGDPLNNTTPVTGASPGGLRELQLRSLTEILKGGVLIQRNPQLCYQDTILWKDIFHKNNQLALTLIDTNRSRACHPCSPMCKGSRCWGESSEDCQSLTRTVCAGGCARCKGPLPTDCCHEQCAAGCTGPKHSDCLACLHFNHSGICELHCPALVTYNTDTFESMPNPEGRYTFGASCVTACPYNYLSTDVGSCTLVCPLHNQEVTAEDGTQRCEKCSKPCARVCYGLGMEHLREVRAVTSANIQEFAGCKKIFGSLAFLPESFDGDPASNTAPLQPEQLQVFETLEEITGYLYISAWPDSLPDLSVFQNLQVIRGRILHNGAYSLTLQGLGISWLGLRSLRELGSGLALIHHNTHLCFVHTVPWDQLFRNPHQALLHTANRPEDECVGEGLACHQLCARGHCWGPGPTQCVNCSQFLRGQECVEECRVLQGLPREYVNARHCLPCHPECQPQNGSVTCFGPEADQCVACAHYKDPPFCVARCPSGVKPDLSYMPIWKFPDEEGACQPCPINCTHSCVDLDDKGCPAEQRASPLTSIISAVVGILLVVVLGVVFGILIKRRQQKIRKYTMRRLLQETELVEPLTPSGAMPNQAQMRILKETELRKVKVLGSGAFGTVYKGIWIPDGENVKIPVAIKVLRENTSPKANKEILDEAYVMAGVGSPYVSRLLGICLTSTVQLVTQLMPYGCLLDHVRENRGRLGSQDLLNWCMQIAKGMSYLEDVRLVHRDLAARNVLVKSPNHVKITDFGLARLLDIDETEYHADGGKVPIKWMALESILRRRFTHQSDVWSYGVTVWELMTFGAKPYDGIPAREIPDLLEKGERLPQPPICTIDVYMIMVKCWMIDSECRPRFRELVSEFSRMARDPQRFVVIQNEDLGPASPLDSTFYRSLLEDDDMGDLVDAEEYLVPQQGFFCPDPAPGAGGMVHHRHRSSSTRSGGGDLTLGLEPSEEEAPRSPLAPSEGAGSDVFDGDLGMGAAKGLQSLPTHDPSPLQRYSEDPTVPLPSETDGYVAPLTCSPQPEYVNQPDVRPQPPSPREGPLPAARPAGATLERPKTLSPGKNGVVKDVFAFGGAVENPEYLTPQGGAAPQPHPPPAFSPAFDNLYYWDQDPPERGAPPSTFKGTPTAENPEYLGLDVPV
Summary of the method: (§4)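 MDA-MB-453 cells in αMEM/F12 with 10% FBS were grown to 90% confluency and held serum-free for 18 h. Cells were treated 1 h with varied inhibitor concentrations, then stimulated 5 min with heregulin (10 ng/mL) and lysed in boiling Laemmli buffer. Read-out was SDS-PAGE and antiphosphotyrosine Western blot with [125I]protein A detection and laser densitometry. IC50 is the average of two experiments.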

NCI-H125 [8] = experiment: In vivo activity against H125 xenograft in nude mice, ratio of treated/control median tumor mass at 200 mg/kg peroral dose; assay type: functional; conditions: route oral; summary of the method: as §2
NCI-H125 [9] = experiment: In vivo activity against H125 xenograft in nude mice, ratio of treated/control median tumor mass at 50 mg/kg peroral dose; assay type: functional; conditions: route oral; summary of the method: as §2
NCI-H125 [10] = experiment: In vivo activity against H125 xenograft in nude mice, weight change at 50 mg/kg ip dose; assay type: functional; conditions: route intraperitoneal; summary of the method: as §2
A-431 [11] = experiment: Difference in days for treated (T) and control (C) A431 cell tumors to reach 750 mg at 47 mg/kg ip dose; assay type: functional; conditions: route intraperitoneal; summary of the method: as §2
A-431 [12] = experiment: In vivo activity against A431 xenograft in nude mice, weight change at 47 mg/kg ip dose; assay type: functional; conditions: route intraperitoneal; summary of the method: as §2
A-431 [13] = experiment: In vivo activity against A431 xenograft in nude mice, ratio of treated/control median tumor mass at 47 mg/kg ip dose; assay type: functional; conditions: route intraperitoneal; summary of the method: as §2
A-431 [14] = experiment: In vivo activity against A431 xenograft in nude mice, weight change at 1150 mg/kg peroral dose; assay type: functional; conditions: dose 150 mg/kg; route oral; in the assay text read “150 mg/kg” for “1150 mg/kg”; summary of the method: as §2
NCI-H125 [15] = experiment: In vivo activity against H125 xenograft in nude mice, ratio of treated/control median tumor mass at 50 mg/kg ip dose; assay type: functional; conditions: route intraperitoneal; summary of the method: as §2
A-431 [16] = experiment: In vivo activity against A431 xenograft in nude mice, ratio of treated/control median tumor mass at 150 mg/kg peroral dose; assay type: functional; conditions: route oral; summary of the method: as §2
NCI-H125 [17] = experiment: Difference in days for treated (T) and control (C) H125 cell tumors to reach 750 mg at 9.6 mg/kg ip dose; assay type: functional; conditions: route intraperitoneal
Summary of the method: (§5)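 NCr nu/nu mice (18–22 g, 6/dose group) implanted sc in the right axilla with serially passaged H125 NSCLC fragments on day 0. Dosing ip by average cage weight as a fine suspension in 6% dimethylacetamide/94% 50 mM sodium lactate pH 4.0, started at tumor mass 100–150 mg. Read-outs were body weight change and treated-minus-control days to reach 750 mg.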

A-431 [18] = experiment: Difference in days for treated (T) and control (C) A431 cell tumors to reach 750 mg at 12 mg/kg ip dose; assay type: functional; conditions: route intraperitoneal; summary of the method: as §2
A-431 [19] = experiment: In vivo activity against A431 xenograft in nude mice, ratio of treated/control median tumor mass at 212 mg/kg peroral dose; assay type: functional; conditions: dose 12 mg/kg; route intraperitoneal; in the assay text read “12 mg/kg intraperitoneal dose” for “212 mg/kg peroral dose”; summary of the method: as §2
NCI-H125 [20] = experiment: In vivo activity against H125 xenograft in nude mice, ratio of treated/control median tumor mass at 9.6 mg/kg peroral dose; assay type: functional; conditions: route intraperitoneal, in the assay text read “intraperitoneal” for “peroral”
NCI-H125 [21] = experiment: as §1; assay type: functional, organism-based; parameters: dose 200 mg/kg; summary of the method: as §2
A-431 [22] = experiment: In vivo activity against A431 xenograft in nude mice, weight change at 12 mg/kg ip dose; assay type: functional; conditions: route intraperitoneal; summary of the method: as §2
NCI-H125 [23] = experiment: In vivo activity against H125 xenograft in nude mice, weight change at 9.6 mg/kg ip dose; assay type: functional; conditions: route intraperitoneal; summary of the method: as §5
[24] = target: T2, Receptor tyrosine-protein kinase erbB-2; experiment: Inhibition of heregulin-stimulated autophosphorylation of erbB2 in MDA-MB-453 cells.; assay type: cell-based; summary of the method: as §4
A-431 [25] = experiment: as §3; assay type: functional, organism-based; parameters: dose 200 mg/kg; summary of the method: as §2
A-431 [26] = experiment: In vivo activity against A431 xenograft in nude mice, weight change at 40 mg/kg peroral dose; assay type: functional; conditions: route oral; summary of the method: as §2
A-431 [27] = experiment: Difference in days for treated (T) and control (C) A431 cell tumors to reach 750 mg at 40 mg/kg peroral dose; assay type: functional; conditions: route oral; summary of the method: as §2
Mus musculus [28] = experiment: Difference in days for treated (T) and control (C) tumors to reach 750 mg at 200 mg/kg peroral dose; assay type: functional; conditions: route oral; summary of the method: as §2
A-431 [29] = experiment: In vivo activity against A431 xenograft in nude mice, ratio of treated/control median tumor mass at 40 mg/kg peroral dose; assay type: functional; conditions: route oral; summary of the method: as §2
A-431 [30] = experiment: In vivo activity against A431 xenograft in nude mice, weight change at 260 mg/kg peroral dose; conditions: route oral
A-431 [31] = experiment: In vivo activity against A431 cell tumor xenograft in nude mice at 75 ip mg/kg dose; assay type: functional; summary of the method: as §2
Mus musculus [32] = experiment: In vivo activity against tumor xenograft in nude mice, weight change at 75 mg/kg ip dose; assay type: functional; conditions: route intraperitoneal; summary of the method: as §2
NCI-H125 [33] = experiment: In vivo activity against H125 xenograft in nude mice, weight change at 250 mg/kg peroral dose; assay type: functional; conditions: route oral; summary of the method: as §2
A-431 [34] = experiment: In vivo activity against A431 xenograft in nude mice, ratio of treated/control median tumor mass at 260 mg/kg peroral dose; conditions: route oral
A-431 [35] = experiment: Difference in days for treated (T) and control (C) A431 cell tumors to reach 750 mg at 75 mg/kg ip dose; assay type: functional; conditions: route intraperitoneal; summary of the method: as §2
NCI-H125 [36] = experiment: Difference in days for treated (T) and control (C) tumors to reach 750 mg at 250 mg/kg peroral dose; assay type: functional; conditions: route oral; summary of the method: as §2
NCI-H125 [37] = experiment: Difference in days for treated (T) and control (C) H125 cell tumors to reach 750 mg at 50 mg/kg ip dose; assay type: functional; conditions: route intraperitoneal; summary of the method: as §2
NCI-H125 [38] = experiment: In vivo activity against H125 xenograft in nude mice, ratio of treated/control median tumor mass at 250 mg/kg peroral dose; assay type: functional; conditions: route oral; summary of the method: as §2
A-431 [39] = experiment: Difference in days for treated (T) and control (C) A431 cell tumors to reach 750 mg at 260 mg/kg peroral dose; assay type: functional; conditions: route oral; summary of the method: as §2

SMILES: C=CC(=O)Nc1cc2c(Nc3ccc(F)c(Cl)c3)ncnc2cn1
Weight change (NCI-H125 [1]): -1.8 g
Weight change (A-431 [2]): -0.3 g
IC50 [3]: 3.3 nM
T-C (Mus musculus [4]): 18.3 days and 12.7 days
T/C (A-431 [5]): 12%
IC50 [6]: 0.77 nM
IC50 [7]: 3 nM
T/C (NCI-H125 [8]): 27%

SMILES: C=CC(=O)Nc1ccc2ncnc(Nc3cccc(Br)c3)c2c1
T/C (NCI-H125 [9]): 8%
Weight change (NCI-H125 [10]): -1.5 g
T-C (A-431 [11]): 29 days and 15.7 days
Weight change (A-431 [12]): -1 g
T/C (A-431 [13]): 2%
IC50 [7]: 5.7 nM
Weight change (A-431 [14]): -1.7 g
T/C (NCI-H125 [15]): 15%
T/C (A-431 [16]): 2%

SMILES: C=CC(=O)Nc1ccc2ncnc(Nc3ccc(F)c(Br)c3)c2c1
IC50 [3]: 2.7 nM
IC50 [6]: 0.69 nM
IC50 [7]: 7.3 nM

SMILES: C=CC(=O)Nc1ccc2ncnc(Nc3ccc(F)c(Br)c3)c2n1
IC50 [3]: 18 nM
IC50 [6]: 1.2 nM
IC50 [7]: 26 nM

SMILES: C=CC(=O)Nc1cc2c(Nc3ccc(F)c(Br)c3)ncnc2cn1
Weight change (NCI-H125 [1]): -1.8 g
IC50 [3]: 2.1 nM
T-C (Mus musculus [4]): 51.1 days and 18.2 days
Weight change (A-431 [25]): Weight gain
T/C (A-431 [5]): 13%
IC50 [6]: 0.72 nM
IC50 [7]: 1.1 nM
T/C (NCI-H125 [8]): 19%

SMILES: C=CC(=O)Nc1ccc2ncnc(Nc3cccc(C)c3)c2c1
Weight change (NCI-H125 [10]): 0 g
Weight change (A-431 [30]): -1.3 g
T/C (A-431 [31]): 11%
Weight change (Mus musculus [32]): -2.2 g
Weight change (NCI-H125 [33]): -0.1 g
T/C (A-431 [34]): 3%
T-C (A-431 [35]): 32.3 days
IC50 [7]: 22 nM
T/C (NCI-H125 [15]): 15%
T-C (NCI-H125 [36]): 10.5 days
T-C (NCI-H125 [37]): 11.9 days
T/C (NCI-H125 [38]): 24%
T-C (A-431 [39]): 28.2 days

Further lines, with some results ahead:

IC50 [6]: 0.45 nM
IC50 [7]: 73 nM
SMILES: C=CC(=O)Nc1ccc2c(Nc3cccc(Br)c3)ncnc2c1

IC50 [7]: 3.9 nM
SMILES: C=CC(=O)Nc1cc2c(Nc3cccc(Br)c3)ncnc2cn1
T-C (NCI-H125 [17]): 8.7 days
T-C (A-431 [18]): 12 days
T-C (Mus musculus [4]): 24.3 days and 16.5 days
T/C (A-431 [19]): 17%
T/C (NCI-H125 [20]): 26%
Weight change (NCI-H125 [21]): Weight gain
T/C (NCI-H125 [8]; 200 mg/kg): 11% and 20%
Weight change (A-431 [22]): -2.4 g
Weight change (NCI-H125 [23]): -1.3 g

IC50 [7]: 12 nM
SMILES: C=CC(=O)Nc1ccc2ncnc(Nc3ccc(F)c(Cl)c3)c2n1

IC50 [24]: 8.8 nM
SMILES: C=CC(=O)Nc1cc2c(Nc3cccc(C)c3)ncnc2cn1

IC50 [3]: 9.9 nM
SMILES: C=CC(=O)Nc1ccc2ncnc(N3CCc4ccc(Br)cc43)c2c1

IC50 [3]: 3.1 nM
IC50 [6]: 0.75 nM
IC50 [7]: 4.3 nM
SMILES: C=CC(=O)Nc1ccc2ncnc(Nc3ccc(F)c(Cl)c3)c2c1
Weight change (NCI-H125 [1]): -0.3 g
Weight change (A-431 [26]): 0 g
T-C (A-431 [27]): 20.8 days
T-C (Mus musculus [28]): 27.4 days
T/C (NCI-H125 [8]): 16%
T/C (A-431 [29]): 11%

IC50 [7]: 8.6 nM
SMILES: C=CC(=O)Nc1ccc2ncnc(Nc3ccc(Oc4ccccc4)cc3)c2c1
